Bioassay records: PubChem, Johns Hopkins Ion Channel Center
hERG protect: hERG rescue from dofetilide block, primary screen, cell-based, CHO-hERG, FluxOR thallium flux, dofetilide IC70; dofetilide IC70 present; AID 1511, 2009; Voltage-gated inwardly rectifying potassium channel KCNH2 (Homo sapiens), Q12809; activation (rescue from dofetilide block), less the hit threshold, % at 10 µM; 310,000 tested, 0.51% active;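 active = activation above the mean of controls blocked by dofetilide plus 5 SD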;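 note: thallium influx through hERG after potassium depolarization seen as dye fluorescence rise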
KCNQ1 block: inhibitors of human KCNQ1 channel, primary screen, cell-based, thallium flux, high-throughput | AID 2642, 2010 | B-score at 10 µM | CHO-K1 KCNQ1, FluxOR thallium flux fluorescence; stronger effect = higher value | 310,000 tested, 1.3% active;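 active = compounds whose thallium flux B-score, printed positive for inhibition, exceeds three library SD while starting fluorescence stays within three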;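 note: channel opened by potassium depolarization with thallium stimulus after 20 min compound exposure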
Kir21 block: inhibitors of mouse Kir2.1 inward-rectifier potassium channel | Inward rectifier potassium channel 2 (Mus musculus), P35561 | 310,000 tested, 0.85% active | B-score at 10 µM | HEK293-Kir2.1, FluxOR thallium flux fluorescence; stronger effect = lower value | AID 1672, 2009;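 active = fluorescence ratio B-score at or below minus 3 SD of library scores, with starting-brightness B-score within 2 SD, cut at about -4.2 in these data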;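 note: channel flux triggered by added potassium and thallium sulfate stimulus; B-score of peak minus minimum fluorescence over baseline after thallium stimulus; more negative B-score means stronger Kir2.1 block with less thallium influx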
Target sequence (P35561 whole entry, looked up): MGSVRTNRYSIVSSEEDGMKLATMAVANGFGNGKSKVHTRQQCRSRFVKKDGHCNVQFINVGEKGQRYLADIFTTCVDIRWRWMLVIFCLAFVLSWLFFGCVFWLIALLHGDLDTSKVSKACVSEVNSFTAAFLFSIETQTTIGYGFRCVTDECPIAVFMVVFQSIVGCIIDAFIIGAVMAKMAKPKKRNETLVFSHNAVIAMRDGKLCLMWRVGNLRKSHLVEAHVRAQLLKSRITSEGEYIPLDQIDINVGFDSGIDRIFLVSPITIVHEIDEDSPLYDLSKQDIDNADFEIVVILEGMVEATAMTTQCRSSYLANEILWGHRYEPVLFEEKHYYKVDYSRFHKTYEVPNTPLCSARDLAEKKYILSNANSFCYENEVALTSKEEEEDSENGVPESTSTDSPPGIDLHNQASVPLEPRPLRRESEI
KCNK3 block: human KCNK3 channel inhibitors, primary screen, CHO cells, FluxOR thallium flux, B-score. FluxOR fluorescence; stronger effect = lower value. AID 602410, 2012. 340,000 tested, 0.84% active. B-score at 10 µM. Potassium channel subfamily K member 3 (Homo sapiens), O14649;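 active = B-score under library mean minus 4 SD, starting fluorescence ratio at most library mean plus 5 SD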;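 note: more negative B-score means stronger inhibition of thallium flux through KCNK3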
KCNQ1 pot: potentiators or activators of KCNQ1 channel, primary screen, cell-based, thallium flux, high-throughput; 310,000 tested, 0.35% active; B-score at 10 µM; CHO-K1 KCNQ1, thallium flux FluxOR fluorescence; stronger effect = higher value; Potassium voltage-gated channel subfamily KQT member 1 (Homo sapiens), P51787; AID 2648, 2010;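 active = fluorescence ratio B-score, a plate-corrected score, at least three library SD, with initial intensity B-score within 5 SD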
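assay system = CHO-K1 cells stably expressing KCNQ1 | medium = assay buffer, equal DMSO in all wells | timing = 37 °C overnight plating, 90-min dark dye load, 20-min compound pretreatment | measured by = kinetic FluxOR thallium fluorescence, 10-s 1-Hz baseline, 110-s post-stimulus read | measure = fluorescence change relative to baseline, converted to B score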
KCNK9 inh: KCNK9 potassium channel inhibitors, primary screen, HEK293 cells, thallium flux; B-score at 10 µM; FluxOR thallium flux fluorescence; stronger effect = lower value; 310,000 tested, 1.2% active;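 active = ratio B-score over 3 SD below the library mean, with starting fluorescence within 5 SD of its mean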;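 note: negative B-score means less thallium flux so channel inhibition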
Target sequence (Q9NPC2 whole entry, looked up): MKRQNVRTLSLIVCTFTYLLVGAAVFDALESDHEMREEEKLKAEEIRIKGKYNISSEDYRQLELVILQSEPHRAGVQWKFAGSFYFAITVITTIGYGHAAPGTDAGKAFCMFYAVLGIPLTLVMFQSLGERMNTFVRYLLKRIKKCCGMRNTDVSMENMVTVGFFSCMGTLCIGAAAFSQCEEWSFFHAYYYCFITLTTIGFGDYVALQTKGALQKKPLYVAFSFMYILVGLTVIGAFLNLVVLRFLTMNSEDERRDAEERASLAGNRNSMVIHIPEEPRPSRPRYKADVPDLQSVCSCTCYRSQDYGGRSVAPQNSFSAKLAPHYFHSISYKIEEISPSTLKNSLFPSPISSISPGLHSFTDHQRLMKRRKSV
KCNQ1 block val: KCNQ1 potassium channel inhibitors, confirmation, cell-based, Tl flux, duplicate | 1,600 tested, 93% active | inhibition, % at 10 µM | shares compounds with KCNQ1 block | KCNQ1 cell line, FluxOR thallium flux fluorescence;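 active = primary screen active, with duplicate mean exceeding buffer control mean plus 3 SD of buffer wells, cut at about 28% in these data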;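 note: 0% = buffer control ratio and 100% = XE991 inhibitor control ratio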
CHO Tl flux: thallium flux effects in parental CHO cells, counter-screen for KCNQ1 inhibitor project, cell-based, Tl flux; shares compounds with KCNQ1 block; parental CHO-K1, FluxOR thallium flux fluorescence ratio; stronger effect = lower value; zero means no signal rise above baseline; fluorescence ratio (Tl flux) at 10 µM; 1,600 tested, 21% active; AID 588366, 2011;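 active = mean of duplicate thallium-flux fluorescence ratios in parental host cells more than 5 SD below the buffer control mean, cut at about 0.38 in these data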;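 note: ratio is peak minus minimum fluorescence divided by baseline fluorescence; actives read low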
KCNQ1 ephys val: KCNQ1 channel inhibitors, confirmation, orthogonal assay, cell-based, automated electrophysiology. shares compounds with KCNQ1 block. KCNQ1-CHO cells, automated patch clamp current. calls only at 10 µM. 490 tested, 20% active. AID 624120, 2012;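 active = KCNQ1 current drop exceeding 3 SD of negative control wells, seen in both duplicate runs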;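 note: steady state current during a 2 s step from -80 to +40 mV; negative values mean current inhibition and positive values mean potentiation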
KCNQ2 inh: KCNQ2 channel inhibition, selectivity assay for KCNQ1 inhibitor project, cell-based; shares compounds with KCNQ1 block; KCNQ2 cells, FluxOR thallium flux fluorescence; inhibition, % at 10 µM; 1,600 tested, 71% active; AID 651746, 2012;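 active = mean percent inhibition of the KCNQ2 thallium signal more than 5 SD above the buffer-only control wells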;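 note: KCNQ2 expressed in CHO cells; 0% = buffer control wells and 100% = XE-991 inhibitor control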
KCNQ1 KCNE1 spec: KCNQ1/KCNE1 channel inhibition, selectivity assay for KCNQ1 inhibitor project, CHO-K1 cells, thallium flux, FluxOR | AID 652147, 2013 | shares compounds with KCNQ1 block | FluxOR thallium flux fluorescence | inhibition, % at 10 µM | 1,600 tested, 77% active;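 active = mean percent inhibition of duplicate wells above the buffer-only control mean plus 3 SD of those controls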;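 note: 0% = buffer only wells and 100% = XE-991 inhibitor control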
KCNK9 block conf: KCNK9 potassium channel inhibitors, confirmation, HEK293 cells, thallium flux, duplicate; FluxOR thallium flux fluorescence; shares compounds with KCNK9 inh; 4,900 tested, 43% active; inhibition, % at 10 µM;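 active = thallium signal inhibited by more than 5 SD of the compound-free buffer control wells, on both duplicate plates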;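 note: 0% = assay buffer control wells without compound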
Kir21 sel: mouse Kir2.1 channel inhibition, confirmation, selectivity assay for KCNK9 modulator project, cell-based, HEK293, thallium flux; shares compounds with KCNK9 inh; Kir2.1 cells, FluxOR thallium flux fluorescence; inhibition, % at 10 µM; 4,900 tested, 4% active; AID 492993, 2010;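 active = thallium signal drop more than 5 SD beyond the mean of the no-compound control wells, seen in both duplicate plates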;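 note: signal is fluorescence rise after thallium addition divided by baseline fluorescence; plate controls were assay buffer only for no effect and full block by chlorpromazine control for full effect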
KCNK9 uninduced: thallium flux in non-induced HEK293 cells, confirmation, counter-screen for KCNK9 inhibitor project, cell-based, second counter screen, non-induced KCNK9-HEK293 | shares compounds with KCNK9 inh | FluxOR thallium flux | inhibition, % at 10 µM | 4,900 tested, 40% active | AID 492997, 2010;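 active = thallium signal drop beyond 5 SD of the untreated control mean, on both duplicate plates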;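 note: plate controls were buffer only IC0 wells for no effect and SID17386958 at its maximal inhibitory level for full effect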
KCNK3 confirm: retest of human KCNK3 channel inhibitors, confirmation, CHO cells, FluxOR thallium flux, triplicate; shares compounds with KCNK3 block; 2,400 tested, 99% active; FluxOR fluorescence; 0% buffer, 100% carvedilol maximal block; ratio percent of control, % at 10 µM; AID 651638, 2012;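 active = ratio percent of control, averaged over triplicates, above buffer control mean plus 5 SD, cut at about 64% in these data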;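 note: ratio is the fluorescence rise from min to max over baseline after thallium stimulus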
KCNK3 uninduced: thallium flux inhibition in non-induced cells, primary screen, counter-screen for KCNK3 inhibitor project, cell-based, non-induced KCNK3 line, FluxOR thallium, triplicate | shares compounds with KCNK3 block | non-induced KCNK3 parental cells; stronger effect = lower value | thallium flux ratio (lower = more inhibition) at 10 µM | 2,400 tested, 40% active;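 active = thallium flux ratio, averaged over three wells, more than 5 SD below the buffer control mean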;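 note: host cells are CHO cells without KCNK3 induction; ratio is peak minus trough fluorescence over baseline then normalized to buffer controls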
The depositor's hits bear a star; i = inactive; / = no result shown; + = active, no number. Rows were chosen to be rich in hits. Some 3.8% of all compounds tested hit in one or more screens of this group.

SMILES | hERG protect | KCNQ1 block | Kir21 block | KCNK3 block | KCNQ1 pot | KCNK9 inh | KCNQ1 block val | CHO Tl flux | KCNQ2 inh | KCNQ1 KCNE1 spec | KCNK3 confirm | KCNK3 uninduced | others
CCC(C)COC(=O)C(C#N)c1nc2ccccc2nc1N1CCCCC1 (stereo not drawn) | -23 | 8* | 0.75 | i | i | -11* | 123* | 0.43 | 102%* | 116%* | 117* | 0.14* | KCNQ1 ephys val=i;KCNK9 block conf=48%*;Kir21 sel=i;KCNK9 uninduced=45%*
O=C(CCC(=O)c1ccc(Oc2ccccc2)cc1)Nc1ccc(Cl)cc1Cl | -7 | i | -1.1 | i | i | i | / | / | / | / | / | / | KCNK9 block conf=i;Kir21 sel=i;KCNK9 uninduced=i
CCCc1cc(=O)[nH]c(SCC(=O)Nc2sc3c(c2C(N)=O)CCCC3)n1 | / | / | / | i | / | / | / | / | / | / | / | /
c1csc(CNc2nc(-c3cccs3)nc3ccccc23)c1 | -14 | 6* | -2.1 | -11* | i | i | 112* | 0.38 | 123%* | 168%* | 108* | i | KCNQ1 ephys val=i
O=C(NC1CCCC1)c1ccc2c(c1)N(Cc1ccc(F)cc1)CCS2 | -12 | 9* | -1.4 | -9.3* | i | -14* | 76* | 0.39 | 98%* | 90%* | 96* | i | KCNK9 block conf=74%*;Kir21 sel=i;KCNK9 uninduced=42%*
O=C(NCc1ccco1)N1c2ccccc2Sc2ccccc21 | -8 | i | -1.8 | i | i | i | / | / | / | / | / | / | KCNK9 block conf=i;Kir21 sel=i;KCNK9 uninduced=i
CCN1CCc2c(OCc3ccccc3)cccc2C1=O | -11 | i | 0.93 | i | i | i | / | / | / | / | / | /
S=C(NCc1ccccc1)NC1CCCc2ccccc21 (stereo not drawn) | -12 | 8* | -6.2* | -13* | i | i | 0 | 0.48 | 66%* | i | 112* | i
O=C(COC(=O)c1ccc(O)cc1)Nc1cc(C(F)(F)F)ccc1Cl | -16 | i | -2.9 | i | i | i | / | / | / | / | / | /
Cc1ccc(/C=C2\SC(=S)N(CCCC(=O)Nc3ccccc3C(=O)O)C2=O)cc1 | -15 | i | -0.08 | i | i | i | / | / | / | / | / | /
Cc1cccc(-c2noc(CN(C(=O)C34CC5CC(CC(C5)C3)C4)C(C)C)n2)c1 | -2 | i | 0.33 | i | i | i | / | / | / | / | / | / | KCNK9 block conf=i;Kir21 sel=i;KCNK9 uninduced=i
Cc1ccc(C(=O)C(OC(=O)CNC(=O)c2ccc(Cl)cc2)c2ccccc2)cc1 (stereo not drawn) | -7 | i | -0.71 | i | i | i | / | / | / | / | / | /
CC(=O)c1cccc(S(=O)(=O)Nc2ccccc2N2CCOCC2)c1 | / | / | / | i | / | / | / | / | / | / | / | /
Brc1ccc(CSc2nccn2-c2ccccc2)cc1 | -8 | i | -1.4 | i | i | i | / | / | / | / | / | / | KCNK9 block conf=i;Kir21 sel=i;KCNK9 uninduced=i
CC(c1cccs1)N(Cc1ccco1)C(=O)Nc1ccc(Cl)c(Cl)c1 (stereo not drawn) | -10 | 19* | 0.27 | -11* | i | -14* | 146* | 0.35* | 116%* | + | 122* | 0.13* | KCNK9 block conf=60%*;Kir21 sel=i;KCNK9 uninduced=44%*
CCn1c(=O)n(CC)c2cc(N3CCCC3)c(NC(=O)c3cc(Br)ccc3OC)cc21 | -27 | 9* | 1.6 | / | i | -18* | 162* | 0.33* | 123%* | + | / | / | KCNK9 block conf=72%*;Kir21 sel=i;KCNK9 uninduced=i
COc1ccc(NC(=O)COC(=O)Cn2cnc3ccccc3c2=O)c(OC)c1 | / | / | / | i | / | / | / | / | / | / | / | /
CC[n+]1c(/C=C/c2ccc(OC(C)=O)c(OC)c2)ccc2ccccc21 | -11 | i | -0.05 | i | i | i | / | / | / | / | / | /
CCc1ccc(CN(C)C(=O)c2cc(COc3cccc4cnccc34)on2)cc1 | -14 | 11* | 1.6 | -14* | i | -10* | 160* | 0.33* | 132%* | + | 127* | 0.15* | KCNK9 block conf=i;Kir21 sel=i;KCNK9 uninduced=i
